Source: ChEMBL document CHEMBL1149900, “ent-Labdane diterpenoid lactone stereoisomers from Andrographis paniculata” (2008)

System: HL-60
Test: Antiproliferative activity against human HL60 cells by trypan blue assay
Assay type: functional
In short: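 HL-60 cells seeded at 1 × 10^5 cells/mL, exposed to test compound at 5, 10, 20, 40 or 60 µM for 3 days. Viable growth scored by trypan blue staining, with total cells counted on a hemocytometer. GI50 taken as the concentration halving cell growth. Reported as mean ± SD of three independent experiments, with adriamycin as positive control.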

Row | SMILES | GI50 [µM]
1 | C=C1CC[C@@H]2[C@](C)(CO)[C@H](O)CC[C@@]2(C)[C@@H]1/C=C/C1=CCOC1=O | 25.6
2 | C=C1CC[C@@H]2[C@](C)(CO)[C@H](O)CC[C@@]2(C)[C@@H]1C/C=C1\C(=O)OC[C@H]1O | 6.3
3 | C=C1CC[C@@H]2[C@](C)(CO)[C@H](O)CC[C@@]2(C)[C@@H]1C[C@@H](O)[C@H]1C(=O)OC[C@H]1O | 26.6
4 | C=C1CC[C@@H]2[C@](C)(CO)[C@H](O)CC[C@@]2(C)[C@@H]1C[C@H](O)[C@@H]1C(=O)OC[C@H]1O | 24.4
5 | C=C1CC[C@@H]2[C@](C)(CO)[C@H](O)CC[C@@]2(C)[C@@H]1CCO | 24.9
6 | C=C1CC[C@@H]2[C@](C)(CO)[C@H](O)CC[C@@]2(C)[C@@H]1/C=C/C1=CC(OC)OC1=O (some centres undefined) | 26.4
7 | C=C1CC[C@@H]2[C@](C)(CO)[C@H](O)CC[C@@]2(C)[C@@H]1/C=C/C(=O)O | 28.8
8 | C=C1CC[C@@H]2[C@](C)(CO)[C@H](O)CC[C@@]2(C)[C@@H]1CC/C(=C/CO)C(=O)O | 22.4
9 | C=C1CC[C@@H]2[C@](C)(CO[C@@H]3O[C@H](CO)[C@@H](O)[C@H](O)[C@H]3O)[C@H](O)CC[C@@]2(C)[C@@H]1C/C=C1/C(=O)OC[C@H]1O [ANDROGRAPHISIDE] | 28.8
10 | C=C1CC[C@@H]2[C@](C)(CO)[C@H](O)CC[C@@]2(C)[C@@H]1C/C=C1/C(=O)OC[C@H]1O [ANDROGRAPHOLIDE] | 9.33
11 | COc1cccc2c1C(=O)c1c(O)c3c(c(O)c1C2=O)C[C@@](O)(C(=O)CO)C[C@@H]3O[C@H]1C[C@H](N)[C@H](O)[C@H](C)O1 [DOXORUBICIN] | 0.018

The remaining lines, values ahead:

Row | GI50 [µM] | SMILES
12 | 19.2 | C=C1CC[C@H]2[C@@](C)(CCC(=O)[C@@]2(C)CO)[C@@H]1/C=C/C1=CCOC1=O
13 | 22.5 | C=C1[C@H](O)C[C@@H]2[C@](C)(CO)[C@H](O)CC[C@@]2(C)[C@@H]1CCC1=CCOC1=O
14 | 20.4 | C=C1CC[C@@H]2[C@](C)(CO)CCC[C@@]2(C)[C@@H]1CC/C(=C/CO)CO
15 | 22.8 | C=C1CC[C@H]2[C@@](C)(CCC(=O)[C@@]2(C)CO)[C@@H]1CCC1=CCOC1=O
16 | 25.2 | C=C1[C@@H](CCC2=CCOC2=O)[C@]2(C)CC[C@@H](O)[C@@](C)(CO)[C@H]2C[C@@H]1O
17 | 20 | C=C1CC[C@@H]2[C@](C)(CO)CCC[C@@]2(C)[C@@H]1CCC1=CCOC1=O [ANDROGRAPANIN]
18 | 25.5 | C=C1CC[C@@H]2[C@](C)(CO)[C@H](O)CC[C@@]2(C)[C@@H]1CCC1=CCOC1=O [DEOXYANDROGRAPHOLIDE]
19 | 26.7 | C=C1CC[C@@H]2[C@](C)(CO[C@@H]3O[C@H](CO)[C@@H](O)[C@H](O)[C@H]3O)CCC[C@@]2(C)[C@@H]1CCC1=CCOC1=O [NEOANDROGRAPHOLIDE]
